The subject of one test is SW-620. As to the kind of experiment: Growth inhibition of human SW620 cells assessed as cell growth at 10 uM after 48 hrs by MTT assay; values are per cent of control. Conditions: SW-620, 48 h.
A further test has as its system HT-29. As to the kind of experiment: Growth inhibition of human HT-29 cells assessed as cell growth at 10 uM after 48 hrs by MTT assay; values are per cent of control. The settings on record: HT-29, 48 h.
Test [1] can be described thus: Growth inhibition of human Hs 578T cells assessed as cell growth at 10 uM after 48 hrs by MTT assay; values are per cent of control.
The target in test [2] is T1, NAD-dependent protein deacetylase sirtuin-1 (Homo sapiens) (UniProt Q96EB6).
T1 sequence (whole entry): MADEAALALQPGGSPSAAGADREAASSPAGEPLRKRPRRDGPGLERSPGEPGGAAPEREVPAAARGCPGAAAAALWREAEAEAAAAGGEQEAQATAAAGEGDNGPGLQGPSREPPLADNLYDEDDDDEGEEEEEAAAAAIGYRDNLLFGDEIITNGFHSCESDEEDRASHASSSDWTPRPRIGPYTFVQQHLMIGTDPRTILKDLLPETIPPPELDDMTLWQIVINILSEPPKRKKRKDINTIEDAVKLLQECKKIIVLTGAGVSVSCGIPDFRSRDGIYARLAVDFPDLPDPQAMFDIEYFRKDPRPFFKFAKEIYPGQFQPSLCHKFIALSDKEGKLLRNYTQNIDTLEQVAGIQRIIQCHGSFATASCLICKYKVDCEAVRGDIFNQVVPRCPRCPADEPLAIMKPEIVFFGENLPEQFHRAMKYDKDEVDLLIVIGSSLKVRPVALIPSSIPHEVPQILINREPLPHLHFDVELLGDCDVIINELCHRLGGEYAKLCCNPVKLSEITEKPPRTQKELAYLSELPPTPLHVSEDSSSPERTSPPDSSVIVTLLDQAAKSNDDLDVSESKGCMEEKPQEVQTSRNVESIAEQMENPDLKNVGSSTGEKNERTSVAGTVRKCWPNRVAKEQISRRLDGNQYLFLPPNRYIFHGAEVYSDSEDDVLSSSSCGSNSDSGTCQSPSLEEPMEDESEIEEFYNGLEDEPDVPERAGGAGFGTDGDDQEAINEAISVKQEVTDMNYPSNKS
Put plainly: Inhibition of human SIRT1 assessed as enzyme activity using Fluor-de-Lys as substrate at 1 mM by fluorometry. Further details: scale not given: the % may be the effect or the level left. In short, it runs like this: (§1)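 Commercial Fluor-de-Lys kit, substrate human p53 379–382 peptide (Arg-His-Lys-Lys(Ac)). Human Sirt1 or Sirt2 was incubated with substrate, NAD+ and compound at 1 mM, also tested at 100 µM. Fluorescence scales with Lys382 deacetylation. Activity is expressed relative to control, mean ± S.E.M. of 3–4 replicates.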

Test [3] can be described thus: Growth inhibition of human NCI-ADR-RES cells assessed as cell growth at 10 uM after 48 hrs by MTT assay; values are per cent of control.
A further test has as its system MDA-MB-435. Put plainly: Growth inhibition of human MDA-MB-435 cells assessed as cell growth at 10 uM after 48 hrs by MTT assay; values are per cent of control. The settings on record: MDA-MB-435, 48 h.
In test [4] the test system is SK-MEL-28. As to the kind of experiment: Reduction in ATP level in human SK-MEL-28 cells at 100 uM maintained in Locke's solution after 24 hrs by luciferase-based assay in absence of GF and glucose. In kind it is functional, cell-based. In short, it runs like this:
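SK-MEL-28 cells were grown 24 h in Locke's saline lacking glucose and serum, with or without 100 µM compound; antimycin was the positive control. Cellular ATP was released with a somatic-cell releasing reagent, then luciferase/luciferin assay mix was added and bioluminescence read. Mean ± S.E.M. of 10–14 replicates from 3 separate experiments.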

Test [5] deals with SK-MEL-28. As to the kind of experiment: Increase in superoxide level in human SK-MEL-28 cells at 100 uM maintained in Locke's solution after 24 hrs by DHE-based fluorescence assay in absence of GF and glucose. In kind it is functional, cell-based. In short, it runs like this: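 SK-MEL-28 cells held 24 h in Locke's balanced saline without glucose or serum, with or without 100 µM compound; antimycin was the positive control. Cells were PBS-washed and labelled at 37 °C with DHE (10 µmol/L, 1% DMSO) in Locke's containing 5 mmol/L pyruvate for 40 min. They were then iced, trypsinized and read by FACS as MFI of 10,000 cells, autofluorescence-corrected; 3–4 separate experiments.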

Test [6] concerns SK-MEL-28. Put plainly: Effect on ATP level in human SK-MEL-28 cells maintained in medium containing GF and glucose at 100 uM after 24 hrs by luciferase-based assay. The format is functional, cell-based. In short, it runs like this: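 SK-MEL-28 cells in DMEM with 10% FBS, grown 24 h in 96-well plates in regular medium (growth factors, glucose), with or without compound at 100 µM. Antimycin served as positive control. Cellular ATP was released with a somatic cell releasing reagent and read by luciferase/luciferin bioluminescence. Mean ± S.E.M. of 10–14 replicates from 3 separate experiments.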

Another test has as its system ACHN. Put plainly: Growth inhibition of human ACHN cells assessed as cell growth at 10 uM after 48 hrs by MTT assay; values are per cent of control.
In another test the test system is SR. Put plainly: Growth inhibition of human SR cells assessed as cell growth at 10 uM after 48 hrs by MTT assay; values are per cent of control.
The subject of another test is A549. Put plainly: Growth of human A549/ATCC cells assessed as cell growth at 10 uM after 48 hrs by MTT assay. The settings on record: A549, 48 h.
In a further test the test system is UO-31. Put plainly: Growth of human UO31 cells assessed as cell growth at 10 uM after 48 hrs by MTT assay. The settings on record: UO-31, 48 h.
In another test the test system is SK-OV-3. As to the kind of experiment: Growth inhibition of human SKOV3 cells assessed as cell growth at 10 uM after 48 hrs by MTT assay; values are per cent of control. The settings on record: SK-OV-3, 48 h.
The test system of a further test is OVCAR-4. Put plainly: Growth of human OVCAR4 cells assessed as cell growth at 10 uM after 48 hrs by MTT assay. The settings on record: OVCAR-4, 48 h.
Test [7] has as its target T1, NAD-dependent protein deacetylase sirtuin-1 (Homo sapiens). As to the kind of experiment: Inhibition of human SIRT1 assessed as enzyme activity using Fluor-de-Lys as substrate at 100 uM by fluorometry. In short, it runs like this: as §1
Another test has as its system SF-295. Put plainly: Growth inhibition of human SF295 cells assessed as cell growth at 10 uM after 48 hrs by MTT assay; values are per cent of control. The settings on record: SF-295, 48 h.
In another test the test system is SNB-75. As to the kind of experiment: Growth of human SNB75 cells assessed as cell growth at 10 uM after 48 hrs by MTT assay. Conditions: SNB-75, 48 h.
Another test relates to KM12. As to the kind of experiment: Growth inhibition of human KM12 cells assessed as cell growth at 10 uM after 48 hrs by MTT assay; values are per cent of control. The settings on record: KM12, 48 h.

Calls of active or inactive are those of the source. No cut-off for these calls is given here.

With `c1cncc(-c2cnn[nH]2)c1`, the growth, % of control at 10 µM in the test with SW-620 was determined as 106%; in the test on HT-29, 39.9%; in test [1], 118%; in [3], 71.3%; with MDA-MB-435 it was 56%; with ACHN, 111%. In addition, the growth, % of control at 10 µM was found to be 97.3% with SR; 101% in the test on A549; 76% in the test on UO-31; 48% with SK-OV-3; 47.4% in the test with OVCAR-4; 107% in the test with SF-295. Further, the growth, % of control at 10 µM in the test on SNB-75 worked out at 93%; in the test on KM12, 116%. Also, the Activity in test [2] was found to be 88%. For the same molecule, the result in the test with SK-MEL-28 [4] and in the test on SK-MEL-28 [5] was Active. For the same molecule, the outcome in the test on SK-MEL-28 [6] was inactive. Further, the inhibition result in test [7] was “inactive”.

The values are drawn from ChEMBL document CHEMBL2062496, “Identification of a sirtuin 3 inhibitor that displays selectivity over sirtuin 1 and 2” (Eur J Med Chem, 2012).
